# Experimental data from different studies.
# Protocols differ between the studies behind these lines.
# Effect on: enzyme activity
# Action: inhibitor
# MAP3K11: Mitogen-activated protein kinase kinase kinase 11 (MAP3K11, Homo sapiens, UniProt Q16584)
# MAP3K1: Mitogen-activated protein kinase kinase kinase 1 (MAP3K1, Homo sapiens, UniProt Q13233)
SMILES,target,technique,tested at,remaining activity
Cc1ccc(C(=O)Nc2ccc(CN3CCN(C)CC3)c(C(F)(F)F)c2)cc1C#Cc1cnc2cccnn12,"Serine/threonine-protein kinase 36 (STK36, Homo sapiens, UniProt Q9NRP7)",,23.5 nM,100%
O=C(NCCCNc1ccnc(Nc2cccc(NC(=O)N3CCCC3)c2)n1)C1CCC1,MAP3K11,radiometric,1 µM,86%
CCCOc1ccc(OC)c(F)c1C(=O)c1ccc(C(=O)N[C@@H]2CNC[C@H]2NC(=O)c2ccc3[nH]ncc3c2)cc1,"Mitogen-activated protein kinase 1 (Mapk1, Mus musculus, UniProt P63085)",,10 µM,100%
COc1cc(Nc2cnc(C#N)c(O[C@H](C)CN(C)C)n2)ncc1-c1cnn(C)c1,MAP3K1,radiometric,10 µM,99%
FC(F)c1nc2ccccc2n1-c1nc(N2CCOCC2)nc(N2CCOCC2)n1,MAP3K1,,10 µM,92%
Cc1nn(CC(F)(F)F)cc1Nc1ncc(C2CC2)c(NCc2ccc(S(N)(=O)=O)cc2)n1,MAP3K11,radiometric,1 µM,89%
CC(C)(O)[C@H]1CC[C@H](Nc2ccc3ncc(-c4cccc(C(F)(F)F)c4)n3n2)CC1,"cAMP-dependent protein kinase catalytic subunit gamma (PRKACG, Homo sapiens, UniProt P22612)",,1 µM,98.6%
O=C(NCCCNc1nc(Nc2cccc(CN3CCOCC3)c2)ncc1C1CC1)C1CCC1,MAP3K11,radiometric,1 µM,38%
Cc1cnc(NC2CCOCC2)nc1-n1cnc(C(=O)NC(CN)c2cc(F)cc(Cl)c2)c1 (stereo not drawn),"Hepatocyte growth factor receptor (MET, Homo sapiens, UniProt P08581, M1250T)",radiometric,1 µM,100%
